Test results taken from the EternaBench riboswitch data.

How the values were obtained:
MS2 coat protein [1] = assay: apparent Kd, MS2 coat protein; higher = weaker binding; RNA-MaP array; theophylline 2 mM where present
Method in brief: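 The apparent Kd is reported as the median of filtered per-cluster binding-curve fits. To get these curves, designs transcribed by stalled E. coli RNA polymerase on Illumina sequencing-chip clusters were titrated with SNAP-549-labelled MS2 coat protein from 0.7 or 1.5 nM, doubling to 3 µM. Titrations were run without and then with constant ligand in 100 mM Tris-HCl pH 7.5, 80 mM KCl, 4 mM MgCl2, BSA, DTT, yeast tRNA and Tween-20, and green signal was normalised to red-channel RNA signal and control-cluster median Fmax.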

MS2 coat protein [2] = assay: apparent Kd, MS2 coat protein; higher = weaker binding; RNA-MaP array
Method in brief: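 Designed RNAs were transcribed on an Illumina sequencing chip from sequenced DNA templates. They were incubated at room temperature with fluorescently labeled MS2 coat protein at 1.5 nM to 3 μM, for 0.8–1.5 h at the lowest to 10–20 min at the highest concentrations, in Tris-HCl pH 7.5 buffer with KCl, MgCl2, BSA, DTT, tRNA and Tween20, with or without input ligand. Apparent Kd is the median of per-cluster binding-curve fits. Designs measured on fewer than 10 clusters were excluded.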

[3] = designed as: OFF switch for theophylline, no ligand
[4] = ligand present: theophylline, designed as: OFF switch for theophylline
[5] = designed as: ON switch for theophylline, no ligand
[6] = ligand present: theophylline, designed as: ON switch for theophylline
[7] = designed as: OFF switch for flavin mononucleotide, no ligand
[8] = ligand present: flavin mononucleotide, designed as: OFF switch for flavin mononucleotide
[9] = designed as: ON switch for flavin mononucleotide, no ligand
[10] = ligand present: flavin mononucleotide, designed as: ON switch for flavin mononucleotide

Sequence | apparent Kd (MS2 coat protein [1]; [3]) | apparent Kd (MS2 coat protein [1]; [4]) | also measured
AUAAGUAAUGUUUCGUGUAUUAUUACAGAUACCAGACUAUACGUUGUCCCUUGGCAGCUGGAUUACAUGAGGAUCACCCAUGUUG | 15.8 nM | 27.5 nM | 
AUACAUGAGGAUCACCCAUGUAUAGUCGAUACCAGCUCAAGGAAGAGCCCUUGGCAGCGACACUGGUAUCCAUGGGUGAUACCAG |  |  | apparent Kd (MS2 coat protein [1]; [5]): 22.3 nM; apparent Kd (MS2 coat protein [1]; [6]): 31.5 nM
AUAUGGCGAGAUGAUACCAGACACAUGAGGAUCACCCAUGUUGAUGGUAAGUCUGCAUAUGUCCCUUGGCAGCAUAGCGACAUAU | 8.27 nM | 20.8 nM | 
AUGCAGGGCAACAGCCACUGUCACGGUGAUACCAGUACCCGUGCGUACCCUUGGCAGCAUCGUGGUACAUGAGGAUCACCCAUGU |  |  | apparent Kd (MS2 coat protein [1]; [5]): 271 nM; apparent Kd (MS2 coat protein [1]; [6]): 180 nM
AUUAUCAUGGUCAUUUAUAUUUCGUCAGAUACCAGACUAGAUAUAGUCCCUUGGCAGCUGUUACAUGAGGAUCACCCAUGUUAUU | 124 nM | 46.6 nM | 
AUUUACAUGGUCAUAUAUAUAUCGUCAGAUACCAGACUAGAUAUAGUCCCUUGGCAGCUGUUACAUGAGGAUCACCCAUGUUAUA | 129 nM | 110 nM | 
CAACAAGUAACUGAUACCAGUGUACUGACAUGAGGAUCACCCAUGUUGGGUUUUGUUGUACACCCUUGGCAGCAGAAUCUUGUUG | 60.7 nM | 82.5 nM | 
CAUGGGUGGUAUCACCCAUCCAUAGGUGAUACCAGCAUCGAAAGAUGCCCUUGGCAGCACCAACAUGAGGAUCACCCAUGUAAUA |  |  | apparent Kd (MS2 coat protein [1]; [5]): 264 nM; apparent Kd (MS2 coat protein [1]; [6]): 202 nM
CCUCGACAUGAGGAUCACCCAUGUAGAGAUACCAGCCUGUGAGAUGGCCCUUGGCAGCUCAUAUAGGGUACAGGAGUCGUUUUGA | 23.2 nM | 85.1 nM | 
CGAUCUUUCGAAAGAAGGAUCUUGUCUGAUACCAGAGACGAAAGUCUCCCUUGGCAGCAGUGCCAACAUGAGGAUCACCCAUGUU |  |  | apparent Kd (MS2 coat protein [1]; [5]): 14.5 nM; apparent Kd (MS2 coat protein [1]; [6]): 14.8 nM
CGAUGAUGAAGGGAUACCAGAAAUGGUAUUCCUUUAUUUCUUACAUGAGGAUCACCCAUGUUCCCUUGGCAGCUUUUUAUCAUCG | 75.7 nM | 117 nM | 
CGGUUUGUGAUGGAUACCAGCAGUGUGGCUGUUUAUCCUGACAUGAGGAUCACCCAUGUGUGCCCUUGGCAGCUGUUGUGGGCUG | 76.5 nM | 130 nM | 
GAGCUGAUGUAGAGAUUAUAUAAAAGAGAUACCAGUACAGAAAUGUACCCUUGGCAGCUCAACUUUACAUGAGGAUCACCCAUGU | 14.8 nM | 17.5 nM | 
GAGGGUGAAUCUCUGGUCCGUUUGACGGAUACCAGCGAGAGGUAUCGCCCUUGGCAGCCGACGACAUGAGGAUCACCCAUGUUAA | 17.9 nM | 109 nM | 
GAUGAACUAUAUGAUACCAGACAACAUGAGGAUCACCCAUGUGAAUGUCGUCCUCUGCCUGUCCCUUGGCAGCGUAUAGUUUAUC | 29.6 nM | 177 nM | 
GAUGAACUAUAUGAUACCAGACAACAUGAGGAUCACCCAUGUGUAUGUCGUCCUCUGCCUGUCCCUUGGCAGCGUAUAGUUUAUC | 32.4 nM | 193 nM | 
GAUGAACUAUGUGAUACCAGACAACAUGAGGAUCACCCAUGUGCGCGUCGUCCUCUGCCUGUCCCUUGGCAGCGUAUAGUUUAUC | 60.3 nM | 124 nM | 
GAUGAACUAUUUGAUACCAGACAACAUGAGGAUCACCCAUGUGCGCGUCGUCCUCUGCCUGUCCCUUGGCAGCAAAUAGUUUAUC | 58.5 nM | 97.1 nM | 
GAUGAACUAUUUGAUACCAGACUACAUGAGGAUCACCCAUGUGUGUUUAUACUUCUGUCAGUCCCUUGGCAGCAAAUAGUUUAUC | 62.5 nM | 106 nM | 
UUACGGGAAGGAUAUCAUUGAAGGUACAUGAGGAUCACCCAUGUCUGAUGCGCAUCGCCGUGAGAAGGUCCUGCUU |  |  | apparent Kd (MS2 coat protein [2]; [7]): 38.2 nM; apparent Kd (MS2 coat protein [2]; [8]): 14.9 nM
UUCUAUGUGACAGGAUAUAGACUCCACCAGUUUCUAGAAGGGUCACAGACGGAUCUUUAUUUGUCACAUGAGGAUCACCCAUGU |  |  | apparent Kd (MS2 coat protein [2]; [9]): 28.7 nM; apparent Kd (MS2 coat protein [2]; [10]): 9.71 nM
UUGCAACAAACAGGAUAUACGCGGACUUCACGGGUAGAAGGGUUCGACCAGGAGAUAUCCCACAUGAGGAUCACCCAUGUCGUC |  |  | apparent Kd (MS2 coat protein [2]; [7]): 163 nM; apparent Kd (MS2 coat protein [2]; [8]): 130 nM
UUGCAAUAGUAGAAGGACCACUCAAGUGUGACGGUAGGAUAUACGGUACAUGAGGAUCACCCAUGUGAGACUACAGCCCUCUCC |  |  | apparent Kd (MS2 coat protein [2]; [7]): 20 nM; apparent Kd (MS2 coat protein [2]; [8]): 21.9 nM
UUGUCACAUGAGGAUCACCCAUGUAAGAGAUUCCAAGGAUAUAUUAUCGGGUAAAAUGAAAUAGAAGGUGGUCAGA |  |  | apparent Kd (MS2 coat protein [2]; [9]): 90.3 nM; apparent Kd (MS2 coat protein [2]; [10]): 65.6 nM
UUUUACGCAAGUAAUUCCCGGGAACCGGAUACCAGCUCCUCCAACAGCCCUUGGCAGCCGACCACAUGAGGAUCACCCAUGUUUC |  |  | apparent Kd (MS2 coat protein [2]; [3]): 11.7 nM; apparent Kd (MS2 coat protein [2]; [4]): 19.3 nM
